Active and inactive are the calls of the source. The rule behind the calls is not given here.
Legend:
[1] = target: T1, Isocitrate dehydrogenase [NADP] cytoplasmic (Homo sapiens, UniProt O75874, R132H); assay: Inhibition of IDH1 R132H mutant using alpha-ketoglutarate as substrate after 60 mins by resazurin-based fluorimetric analysis
[2] = Growth inhibition of human U87 cells after 72 hrs by CellTiter-Glo assay; format: functional, U-87MG ATCC; settings: U-87 MG
In short: (§1)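 Cells exposed to compound for 72 h, run within the same experiment as the 2-HG assay; total cellular ATP measured; concentration giving 50% growth inhibition (GI50) determined.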

[3] = target: T2, Isocitrate dehydrogenase [NADP] cytoplasmic (Homo sapiens, UniProt O75874, R132C); assay: Inhibition of IDH1 R132C mutant using alpha-ketoglutarate as substrate after 60 mins by resazurin-based fluorimetric analysis
[4] = target: T3, Isocitrate dehydrogenase [NADP] cytoplasmic (Homo sapiens, UniProt O75874); assay: Inhibition of wild type IDH1 using DL-isocitrate as substrate by resazurin-based fluorimetric analysis
[5] = target: T2, Isocitrate dehydrogenase [NADP] cytoplasmic; assay: Inhibition of IDH1 R132C mutant endogenously expressing human HT1080 cells assessed as inhibition of 2-hydroxyglutarate production after 48 hrs by LC/MS analysis
[6] = target: T3, Isocitrate dehydrogenase [NADP] cytoplasmic; assay: Inhibition of wild type IDH1 using DL-isocitrate as substrate by resazurin-based fluorimetric analysis relative to control
HT-1080 = assay: Growth inhibition of human HT1080 cells after 72 hrs by CellTiter-Glo assay; format: functional; settings: HT-1080, 72 h; in short: as §1
[7] = target: T1, Isocitrate dehydrogenase [NADP] cytoplasmic; assay: Inhibition of IDH1 R132H mutant expressed in human U87 cells assessed as inhibition of 2-hydroxyglutarate production after 48 hrs by LC/MS analysis; format: cell-based, U-87MG ATCC
[8] = Fraction unbound in CD1 nude mouse plasma xenografted with human U87 cells expressing IDH1 R132H mutant at 150 mg/kg, ip administered BID for 1 day; format: ADME, organism-based, U-87MG ATCC; set-up: dose 150 mg/kg, route intraperitoneal
[9] = AUC (0 to 24 hrs) in mouse at 50 mg/kg, ip; format: ADME, organism-based; set-up: time < 24 hr, dose 50 mg/kg, route intraperitoneal; settings: plasma
In short: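 Mouse given a single IP dose of 50 mg/kg; plasma exposure expressed as AUC0−24h.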

[10] = Plasma protein binding in mouse by equilibrium dialysis method; format: ADME, cell-free; settings: read-out: PPB (converted)
In short: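 Mouse plasma protein binding measured by equilibrium dialysis.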

[11] = Hepatic extraction ratio in rat liver microsomes; format: ADME, Microsome; settings: read-out: ERH
In short: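 Compound incubated with rat liver microsomes in vitro. Turnover in the incubation was used to estimate the hepatic extraction ratio. Human microsomes were run alongside.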

Mus musculus [12] = assay: Inhibition of IDH1 R132H mutant in human U87 cells xenografted in CD1 nude mouse assessed as inhibition of 2-hydroxyglutarate production at 150 mg/kg, ip administered BID by LC/MS analysis relative to vehicle-treated control; format: functional, U-87MG ATCC; settings: route intraperitoneal
In short: (§2)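 Female nude mice bearing U87 R132H tumor xenografts dosed IP at 150 mg/kg in 0.5% MC/0.2% Tween 80, one dose or three BID doses; blood and tumor sampled at several time points; tumor 2-HG quantified by LC/MS/MS against vehicle-dosed animals.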

Mus musculus [13] = assay: Inhibition of IDH1 R132H mutant in human U87 cells xenografted in CD1 nude mouse assessed as inhibition of 2-hydroxyglutarate production at 150 mg/kg, ip administered as single dose by LC/MS analysis relative to vehicle-treated control; format: functional, U-87MG ATCC; settings: route intraperitoneal; in short: as §2
[14] = system: Isocitrate dehydrogenase [NADP] cytoplasmic (Homo sapiens), O75874 [R132H]; assay: Reversible inhibition of IDH1 R132H mutant using alpha-ketoglutarate as substrate by stopped-flow spectrophotometric analysis
[15] = system: Isocitrate dehydrogenase [NADP] cytoplasmic (Homo sapiens), O75874 [R132H]; assay: Competitive inhibition of IDH1 R132H mutant using alpha-ketoglutarate as substrate by stopped-flow spectrophotometric analysis
[16] = system: Isocitrate dehydrogenase [NADP] cytoplasmic (Homo sapiens), O75874 [R132H]; assay: Uncompetitive inhibition of IDH1 R132H mutant using NADPH as substrate by stopped-flow spectrophotometric analysis

T2 sequence (O75874 2-414 R132C limits assumed): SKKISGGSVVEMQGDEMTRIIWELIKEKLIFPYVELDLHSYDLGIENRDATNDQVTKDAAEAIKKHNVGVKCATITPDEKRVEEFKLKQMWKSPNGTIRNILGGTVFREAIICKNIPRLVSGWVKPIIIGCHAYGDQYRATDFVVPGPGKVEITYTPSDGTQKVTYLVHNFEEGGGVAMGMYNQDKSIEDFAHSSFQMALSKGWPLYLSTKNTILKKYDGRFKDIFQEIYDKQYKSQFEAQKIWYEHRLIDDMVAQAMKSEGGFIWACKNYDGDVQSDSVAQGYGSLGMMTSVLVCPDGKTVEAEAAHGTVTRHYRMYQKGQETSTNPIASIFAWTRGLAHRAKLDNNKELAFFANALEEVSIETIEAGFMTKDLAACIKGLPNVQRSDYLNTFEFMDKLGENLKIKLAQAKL
T1 sequence (O75874 2-414 R132H limits assumed): as the sequence (O75874 2-414 R132C limits assumed) above, with C131H counted along it
Isocitrate dehydrogenase [NADP] cytoplasmic (Homo sapiens), O75874 [R132H], sequence (O75874 whole entry R132H): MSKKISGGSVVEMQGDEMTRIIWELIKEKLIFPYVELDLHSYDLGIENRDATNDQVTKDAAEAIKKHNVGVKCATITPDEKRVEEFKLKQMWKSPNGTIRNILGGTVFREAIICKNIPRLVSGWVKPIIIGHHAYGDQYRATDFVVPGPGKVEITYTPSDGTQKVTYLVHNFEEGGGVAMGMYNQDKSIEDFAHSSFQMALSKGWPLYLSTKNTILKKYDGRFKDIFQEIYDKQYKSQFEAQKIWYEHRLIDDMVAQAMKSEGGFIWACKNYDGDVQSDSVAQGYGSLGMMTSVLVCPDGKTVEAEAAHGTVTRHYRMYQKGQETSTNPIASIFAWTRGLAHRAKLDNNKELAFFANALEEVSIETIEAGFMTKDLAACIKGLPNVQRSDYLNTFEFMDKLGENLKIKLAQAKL
T3 sequence (O75874 whole entry): as the sequence (O75874 whole entry R132H) above, with H132R counted along it

In the case of `Cc1ccccc1C(C(=O)NC1CCCCC1)N(CCc1cccs1)c1cccc(F)c1` (racemic), the IC50 [1] is reported as > 100000 nM.
In the case of `Cc1ccccc1C(C(=O)NC1CCCCC1)N(C(=O)CN1CCOCC1)c1cccc(F)c1` (racemic), the IC50 [1] is reported as 240 nM.
With `Cc1ccccc1C(C(=O)NC1CCCCC1)N(C(=O)Cn1cccn1)c1cccc(F)c1` (racemic) the IC50 [1] was 420 nM.
`Cc1ccccc1NC(=O)C(c1ccccc1C)N(C(=O)Cc1cccs1)c1cccc(F)c1` (racemic) showed an IC50 [1] of 570 nM.
For `Cc1ccccc1C(C(=O)NC1CCCCC1)N(C(=O)CN1CCNCC1)c1cccc(F)c1` (racemic), the IC50 [1] was 5640 nM.
In the case of `Cc1ccccc1C(C(=O)NC1CCCCC1)N(C(=O)Cc1cccs1)c1cccc(F)c1` (racemic), the GI50 [2] is reported as > 20000 nM, the IC50 [3] is reported as 30 nM and the IC50 [4] is reported as 2900 nM. For the same molecule, the IC50 [5] was 150 nM, the Imax [6] was 22% and the IC50 [1] was 50 nM. For the same molecule, the GI50 (HT-1080) was > 20000 nM and the IC50 [7] was 190 nM.
With `Cc1ccccc1C(C(=O)NC1CCCCC1)N(C(=O)CNC1CC1)c1cccc(F)c1` (racemic) the IC50 [1] was 190 nM.
With `Cc1ccccc1C(C(=O)NC1CCCCC1)N(C(=O)Cc1c[nH]c2ccccc12)c1cccc(F)c1` (racemic) the GI50 [2] was > 20000 nM, the IC50 [3] was 30 nM and the IC50 [4] was 6300 nM. For the same molecule, the IC50 [5] was 90 nM, the Imax [6] was 39% and the IC50 [1] was 60 nM. For the same molecule, the GI50 (HT-1080) was > 3000 nM and the IC50 [7] was 360 nM.
`Cc1ccccc1C(C(=O)NC1CCCCC1)N(C(=O)CNC1CCCC1)c1cccc(F)c1` (racemic) showed an IC50 [1] of 450 nM.
With `Cc1ccccc1C(C(=O)NC1CCCCC1)N(C(=O)Cn1ccc2ccccc21)c1cccc(F)c1` (racemic) the GI50 [2] was > 20000 nM, the IC50 [3] was 40 nM and the IC50 [4] was > 100000 nM. The IC50 [5] was 170 nM, the IC50 [1] was 70 nM and the GI50 (HT-1080) was > 20000 nM. It also gave an IC50 [7] of 370 nM.
Work on `Cc1ccccc1C(C(=O)NC1CCCCC1)N(C(=O)CN1CCCC1)c1cccc(F)c1` (racemic) yielded an IC50 [1] of 1630 nM.
`O=C(NC1CCCCC1)[C@H](c1ccccc1)N(C(=O)Cc1cccs1)c1cccc(F)c1` gave an IC50 [1] of 60 nM.
In the case of `Cc1ccccc1C(C(=O)NC1CCCCC1)N(C(=O)Cn1ccnc1C)c1cccc(F)c1` (racemic), the fraction unbound at 24 h [8] is reported as 0.043, the AUC(0-t) at 24 h [9] is reported as 20800 ng·h/mL and the fraction unbound [10] is reported as 0.043. For the same molecule, the GI50 [2] was > 20000 nM, the hepatic extraction ratio [11] was 0.85 and the IC50 [3] was 160 nM. For the same molecule, the IC50 [4] was > 100000 nM, the IC50 [5] was 480 nM and the IC50 [1] was 70 nM. The Imax (Mus musculus [12]) was 89.4%, the Imax (Mus musculus [13]) was 69% and the GI50 (HT-1080) was > 20000 nM.
`Cc1ccccc1C(C(=O)NCc1ccccc1)N(C(=O)Cc1cccs1)c1cccc(F)c1` (racemic) showed an IC50 [1] of 1800 nM.
For `Cc1ccccc1C(C(=O)NC(C)(C)C)N(C(=O)Cc1cccs1)c1cccc(F)c1` (racemic), the IC50 [1] was 860 nM.
For `Cc1ccccc1C(C(=O)NC1CCNCC1)N(C(=O)Cc1cccs1)c1cccc(F)c1` (racemic), the IC50 [1] was 53100 nM.
In the case of `Cc1ccccc1C(C(=O)NC1CCCC1)N(C(=O)Cc1cccs1)c1cccc(F)c1` (configuration not stated), the inhibition [14] is reported as “Active”, the GI50 [2] is reported as > 20000 nM and the IC50 [3] is reported as 50 nM. The IC50 [4] was 7700 nM, the inhibition [15] was “Active” and the IC50 [5] was 390 nM. The Imax [6] was 32%, the inhibition [16] was “Active” and the IC50 [1] was 90 nM. For the same molecule, the GI50 (HT-1080) was > 20000 nM and the IC50 [7] was 580 nM.
With `O=C(NC1CCCCC1)C(c1ccccc1)N(C(=O)Cc1cccs1)c1cccc(F)c1` (configuration not stated) the IC50 [1] was 80 nM.
`Cc1ccccc1C(C(=O)NC1CCC1)N(C(=O)Cc1cccs1)c1cccc(F)c1` (racemic) showed an IC50 [1] of 290 nM.
With `Cc1ccccc1C(CNC1CCCCC1)N(C(=O)Cc1cccs1)c1cccc(F)c1` (racemic) the IC50 [1] was > 100000 nM.
Molecule `CC(C(=O)NC1CCCCC1)(c1ccccc1)N(C(=O)Cc1cccs1)c1cccc(F)c1` (racemic) has an IC50 [1] of 1400 nM.
In the case of `Cc1ccccc1C(C(=O)NC1CCCCC1)N(C(=O)Cn1c(C)nc2ccccc21)c1cccc(F)c1` (racemic), the GI50 [2] is reported as > 20000 nM, the IC50 [3] is reported as 40 nM and the IC50 [4] is reported as > 100000 nM. The IC50 [5] was 110 nM, the IC50 [1] was 80 nM and the GI50 (HT-1080) was > 20000 nM. The IC50 [7] was 240 nM.
For `Cc1ccccc1C(C(=O)NC1CCCCC1)N(C(=O)Cc1cscn1)c1cccc(F)c1` (racemic), the GI50 [2] was > 20000 nM, the IC50 [3] was 60 nM and the IC50 [4] was 19700 nM. For the same molecule, the IC50 [5] was 220 nM, the Imax [6] was 32% and the IC50 [1] was 100 nM. The GI50 (HT-1080) was > 20000 nM and the IC50 [7] was 290 nM.
With `Cc1ccccc1C(C(=O)NC1CCCCC1)N(C(=O)Cc1ccncc1)c1cccc(F)c1` (racemic) the GI50 [2] was > 20000 nM, the IC50 [3] was 50 nM and the IC50 [4] was 19300 nM. For the same molecule, the IC50 [5] was 260 nM, the Imax [6] was 34% and the IC50 [1] was 50 nM. For the same molecule, the GI50 (HT-1080) was > 20000 nM and the IC50 [7] was 210 nM.
`Cc1ccccc1C(C(=O)NC1CCCCC1)N(C(=O)Cn1cncn1)c1cccc(F)c1` (racemic) showed an IC50 [1] of 140 nM.
For `Cc1ccccc1C(C(=O)NC1CC1)N(C(=O)Cc1cccs1)c1cccc(F)c1` (racemic), the IC50 [1] was 2880 nM.
Work on `Cc1ccccc1C(C(=O)NC1CCCCC1)N(C(=O)Cc1cncnc1)c1cccc(F)c1` (racemic) yielded an IC50 [1] of 1100 nM.
Molecule `Cc1ccccc1C(C(=O)NC1CCCCC1)N(C(=O)CN)c1cccc(F)c1` (racemic) has an IC50 [1] of 7800 nM.
With `Cc1ccccc1C(C(=O)NC1CCCCC1)N(C(=O)CN1CCc2ccccc21)c1cccc(F)c1` (racemic) the IC50 [1] was 140 nM.
With `Cc1ccccc1C(C(=O)NC1CCCCC1)N(C(=O)CNC1CCCCC1)c1cccc(F)c1` (racemic) the IC50 [1] was 1270 nM.
Molecule `Cc1ccccc1C(C(=O)NC1CCCCC1)N(C(=O)CNc1ccccc1)c1cccc(F)c1` (racemic) has an IC50 [1] of 60 nM.
`CN(C(=O)C(c1ccccc1)N(C(=O)Cc1cccs1)c1cccc(F)c1)C1CCCCC1` (racemic) showed an IC50 [1] of 3600 nM.
With `O=C(NC1CCCCC1)[C@@H](c1ccccc1)N(C(=O)Cc1cccs1)c1cccc(F)c1` the IC50 [1] was > 11000 nM.
`Cc1ccccc1C(C(=O)NC1CCOCC1)N(C(=O)Cc1cccs1)c1cccc(F)c1` (racemic) gave an IC50 [1] of 640 nM.
For `Cc1ccccc1C(C(=O)NC1CCCCC1)N(C(=O)CCl)c1cccc(F)c1` (racemic), the IC50 [1] was 900 nM.
`Cc1ccccc1C(C(=O)NC1CCCCC1)N(C(=O)CN(C)c1ccccc1)c1cccc(F)c1` (racemic) gave an IC50 [1] of 50 nM.

Source: ChEMBL document CHEMBL2176947, “Discovery of the First Potent Inhibitors of Mutant IDH1 That Lower Tumor 2-HG in Vivo” (ACS Med Chem Lett, 2012)
